Measured values as given in ChEMBL document CHEMBL2040828 (J Med Chem, 2012).
Activity calls are given as the source filed them. No cut-off for these calls is given here.

Experiments:
[1] = Irreversible inhibition of hepatitis C virus NS5B polymerase; design: species or system Hepacivirus hominis
Salmonella typhimurium [2] = assay: Mutagenic activity in Salmonella typhimurium by mini-AMES test in presence of S9 fraction; format: toxicity, organism-based; conditions: salmonella enterica subsp. enterica serovar typhimurium
[3] = AUC in rat at 10 mg/kg, po; format: ADME, organism-based; design: dose 10 mg/kg, route oral; conditions: plasma
How it was run: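 Single-dose pharmacokinetics: rats were dosed at 10 mg/kg, and monkeys and dogs at 3 mg/kg. Oral AUC, clearance, half-life and bioavailability were determined. All doses were given in 0.4% MC vehicle.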

Hepatitis C virus = assay: Antiviral activity against HCV by cell based replicon assay; format: functional, organism-based, Hepacivirus hominis
Lupus La protein = molecular target: T1, Lupus La protein (Homo sapiens, UniProt P05455); assay: Binding affinity to human La antigen by NMR based ALARM assay; format: ADME
T1 sequence (P05455 whole entry): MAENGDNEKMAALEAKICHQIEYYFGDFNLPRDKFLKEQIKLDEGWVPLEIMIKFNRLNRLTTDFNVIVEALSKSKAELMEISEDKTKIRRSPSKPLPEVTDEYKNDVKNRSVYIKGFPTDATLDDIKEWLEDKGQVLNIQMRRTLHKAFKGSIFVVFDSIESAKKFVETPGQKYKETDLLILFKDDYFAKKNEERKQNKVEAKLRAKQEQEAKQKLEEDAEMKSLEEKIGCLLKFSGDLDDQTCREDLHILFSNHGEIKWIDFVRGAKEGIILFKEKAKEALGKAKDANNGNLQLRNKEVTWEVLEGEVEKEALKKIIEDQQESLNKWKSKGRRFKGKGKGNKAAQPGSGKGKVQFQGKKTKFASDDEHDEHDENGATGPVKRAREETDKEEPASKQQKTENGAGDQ
How it was run: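 NMR-based ALARM assay. The compound was incubated with human La antigen, and NMR was used to monitor reaction with the antigen's reactive thiols.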

Salmonella typhimurium [4] = assay: Mutagenic activity in Salmonella typhimurium by mini-AMES test in absence of S9 fraction; format: toxicity, organism-based; conditions: salmonella enterica subsp. enterica serovar typhimurium
[5] = Mutagenic activity in micronuclei assessed as induction of chromosomal damage
Hepacivirus hominis = assay: Binding affinity to hepatitis C virus NS5B polymerase assessed as covalent bonding with cysteine-366 residue by mass spectroscopy analysis

## Nc1cc(Cn2c(C(=O)O)c(-c3ccc[nH]c3=O)c3cc(Cl)ccc32)ccn1
[1]
  IC50: 53 nM

## CCc1ccc2c(c1)c(-c1ccc[nH]c1=O)c(C(=O)NS(=O)(=O)C1CC1)n2Cc1cc([N+](=O)[O-])ccc1F
[1]
  IC50: 4 nM
Salmonella typhimurium [2]
  Activity: Non-toxic
[3]
  AUC: 0.17 µM·h
Hepatitis C virus
  EC50: 1 nM
Lupus La protein
  Activity: Not Active
Salmonella typhimurium [4]
  Activity: Non-toxic
[5]
  Activity: Non-toxic

## Cc1ccc2c(c1)c(-c1ccc[nH]c1=O)c(C(=O)NS(C)(=O)=O)n2Cc1cc([N+](=O)[O-])ccc1F
[1]
  IC50: 6 nM
[3]
  AUC: 0.19 µM·h
Hepatitis C virus
  EC50: 1 nM
Hepacivirus hominis
  Activity: Active

## O=C(NS(=O)(=O)C1CC1)c1c(-c2ccc[nH]c2=O)c2ccccc2n1Cc1cc([N+](=O)[O-])ccc1F
[1]
  IC50: 4 nM
Hepatitis C virus
  EC50: 6 nM

## Cc1ccc2c(c1)c(-c1ccc(C)[nH]c1=O)c(C(=O)O)n2Cc1cc([N+](=O)[O-])ccc1F
[1]
  IC50: 13 nM
Hepatitis C virus
  EC50: 30 nM

## Cc1ccc2c(c1)c(-c1ccc[nH]c1=O)c(C(=O)NS(=O)(=O)C1CC1)n2Cc1cc(F)ccc1F
[1]
  IC50: 6 nM

## Cc1ccc2c(c1)c(-c1ccc[nH]c1=O)c(C(=O)NS(=O)(=O)C1CC1)n2Cc1cc(C(N)=O)ccc1F
[1]
  IC50: 4 nM
Hepatitis C virus
  EC50: 140 nM

## CC(C)(C)c1ccc2c(c1)c(-c1ccc[nH]c1=O)c(C(=O)NS(=O)(=O)C1CC1)n2Cc1cc([N+](=O)[O-])ccc1F
[1]
  IC50: 6 nM
Hepatitis C virus
  EC50: 10 nM

## Cc1ccc2c(c1)c(-c1ccc[nH]c1=O)c(C(=O)NS(=O)(=O)C1CC1)n2Cc1cc([N+](=O)[O-])ccc1F
[1]
  IC50: 6 nM
[3]
  AUC: 0.01 µM·h
Hepatitis C virus
  EC50: 1 nM

## Cc1ccc2c(c1)c(-c1ccc[nH]c1=O)c(C(=O)NS(=O)(=O)C1CC1)n2Cc1cc(S(C)(=O)=O)ccc1F
[1]
  IC50: 6 nM
Hepatitis C virus
  EC50: 580 nM

## Cc1cc2c(-c3ccc[nH]c3=O)c(C(=O)NS(=O)(=O)C3CC3)n(Cc3cc([N+](=O)[O-])ccc3F)c2cc1F
[1]
  IC50: 7 nM
[3]
  AUC: 0.35 µM·h
Hepatitis C virus
  EC50: 4 nM

## CCc1ccc2c(c1)c(-c1ccc[nH]c1=O)c(C(=O)NS(=O)(=O)C1CC1)n2Cc1cc(S(N)(=O)=O)c(Cl)cc1Cl
[1]
  IC50: 6 nM
Hepatitis C virus
  EC50: 1400 nM

## Cc1ccc2c(c1)c(-c1ccc[nH]c1=O)c(C(=O)NS(=O)(=O)C1CC1)n2Cc1ccccc1F
[1]
  IC50: 5 nM
Hepatitis C virus
  EC50: 50 nM

## Cc1ccc2c(c1)c(-c1ccc(C)[nH]c1=O)c(C(=O)NS(C)(=O)=O)n2Cc1cc([N+](=O)[O-])ccc1F
[1]
  IC50: 6 nM
Hepatitis C virus
  EC50: 8 nM

## Cc1ccc2c(c1)c(-c1ccc(C)[nH]c1=O)c(C(=O)NS(=O)(=O)C1CC1)n2Cc1cc([N+](=O)[O-])ccc1F
[1]
  IC50: 12 nM
Hepatitis C virus
  EC50: 9 nM

## Cc1ccc2c(c1)c(-c1ccc[nH]c1=O)c(C(=O)NS(=O)(=O)C1CC1)n2Cc1cccc(C)c1F
[1]
  IC50: 4 nM
Hepatitis C virus
  EC50: 380 nM

## CCc1ccc2c(c1)c(-c1ccc[nH]c1=O)c(C(=O)NS(=O)(=O)C1CC1)n2Cc1cc(S(C)(=O)=O)c(Cl)cc1F
[1]
  IC50: 2 nM
Hepatitis C virus
  EC50: 60 nM
